The text below walks through data of paper PMC3361640 (Insect Biochemistry and Molecular Biology, 2012).

Assay [1] concerns Megacyllene caryae adults. To be noted: adult M. caryae, field; ref Mitchell, 2012; cited from earlier work.
Another assay deals with McOr20. The experiment in a line: McOr20 co-expressed with Orco. It counts as cell-based, Megacyllene caryae. The settings on record: for Current response of receptor in screen: McOr20, odorant at 30 µM applied 20 s; for Current response of receptor in separate screen: McOr20, odorant at 100 µM, data not shown.
The next assay concerns BmOr 1. To be noted: ref Nakagawa et al., 2005; cited from earlier work.
Another assay has as its system McOr3. The experiment in a line: McOr3 co-expressed with Orco. The assay is classed as cell-based, Megacyllene caryae. The settings on record: McOr3, odorant at 30 µM applied 20 s. A digest of the protocol:
(§1)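 Defolliculated Xenopus laevis oocytes (collagenase B, 2 h, room temperature) were co-injected with receptor and Orco (McOr1) cRNA and incubated 3–7 d. Two-electrode voltage clamp was run at −70 mV with 3 M KCl electrodes (0.2–2.0 MΩ) in ND96. Pheromone components and isomers, diluted in ND96, were applied at 30 µM for 20 s at 1.6 ml/min. Currents were filtered at 20 Hz and sampled at 100 Hz.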

The subject of the next assay is AmOr11. To be noted: AmOr11, Xenopus assay; ref Wanner et al., 2007; cited from earlier work.
Another assay relates to BmOr3. The settings on record: ref Nakagawa et al., 2005; cited from earlier work.
A further assay concerns McOr5. The experiment in a line: McOr5 co-expressed with Orco. The assay is classed as cell-based, Megacyllene caryae. The settings on record: McOr5, odorant at 30 µM applied 20 s. The method, boiled down:
as §1

Turning to `CC(C)=CCCC(C)=CC=O` (mixture of isomers) [Citral, citral], in assay [1], the Attraction of beetles entry was “attracts males and females in similar numbers”. For the compound `CCC[C@@H](O)[C@H](C)O` [(2S,3R)-2,3-hexanediol], the “Current response of receptor in screen” value in the assay on McOr20 is recorded as “sensitive”. In the case of `CCC/C=C\C=C\CCCCCCCCCO` [bombykol], in the assay on BmOr 1, the EC50 was 1500 nM. For the compound `CC[C@H](C)CO` [(S)-methylbutan-1-ol, (S)-2-methylbutan-1-ol], the “Current response of receptor in screen” value with McOr3 is listed as “responded with high sensitivity”.

In the case of `CCC[C@H](O)[C@@H](C)O` [(2R,3S)-2,3-hexanediol], in the assay with McOr20, the “Current response of receptor in separate screen” value is “responded”. As for `CCC[C@@H](O)C(C)=O` [(R)-3-hydroxyhexan-2-one], the “Current response of receptor in screen” value in the assay on McOr20 is reported as “sensitive”. Regarding `CCC[C@H](O)[C@H](C)O` [(2S,3S)-2,3-hexanediol], the “Current response of receptor in separate screen” value in the assay with McOr20 was “responded”.

Take `CC(=O)CCCCCC=CC(=O)O` [9-oxo-2-decenoic acid]: in the assay with AmOr11, the EC50 is 280 nM. `CCC/C=C\C=C\CCCCCCCCC=O` [bombykal]: the concentration for a half-maximal effect (EC50) in the assay with BmOr3 was 260 nM. On to `OCCc1ccccc1` [2-phenylethanol], for which the “Current response of receptor in screen” value in the assay with McOr5 is listed as “sensitive”.

In general, EC50 refers to the concentration giving half of the maximal effect.
